Compound activity deposited in PubChem BioAssay by several laboratories.
Rows were chosen to be rich in hits. Some 2% of all compounds tested hit in one or more screens of this group.
SR-BI DiI-HDL act: activators of SR-BI mediated DiI-HDL uptake, primary screen, ldlA[mSR-BI] CHO cells, DiI fluorescence. activation, % at 12.5 µM. 3 h; 100 = double the neutral-control signal. AID 504775, 2011. 320,000 compounds, 0.096% hits;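 active = mean replicate activation of at least 60% and every replicate at or above 60%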;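 also: 0% = median plate neutral-control signal and 100% = twice that signal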
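Test system: SR-BI-overexpressing, LDLR-lacking CHO cells. Measured by: DiI fluorescence, bottom read. Medium: Ham's F12 with 0.5% BSA, HEPES 25 mM, pH 7.4. Timing: 3 h uptake period with compound, 37 °C.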
SR-BI HDL uptake: inhibitors of SR-BI mediated HDL lipid uptake, primary screen, ldlA[mSR-BI] cells, fluorescence, single point. 320,000 compounds, 0.96% hits. inhibition, % at 12.5 µM. Scavenger receptor class B member 1 (Mus musculus), Q61009. ldlA[mSR-BI] CHO cells, DiI-HDL uptake fluorescence, 3 h. AID 488896, 2010;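 active = mean replicate inhibition of at least 70% and a set share of replicates each scoring 70 or more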;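 also: 0% = median of neutral control wells and 100% = median of positive control wells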
Target sequence (Q61009 whole entry, looked up): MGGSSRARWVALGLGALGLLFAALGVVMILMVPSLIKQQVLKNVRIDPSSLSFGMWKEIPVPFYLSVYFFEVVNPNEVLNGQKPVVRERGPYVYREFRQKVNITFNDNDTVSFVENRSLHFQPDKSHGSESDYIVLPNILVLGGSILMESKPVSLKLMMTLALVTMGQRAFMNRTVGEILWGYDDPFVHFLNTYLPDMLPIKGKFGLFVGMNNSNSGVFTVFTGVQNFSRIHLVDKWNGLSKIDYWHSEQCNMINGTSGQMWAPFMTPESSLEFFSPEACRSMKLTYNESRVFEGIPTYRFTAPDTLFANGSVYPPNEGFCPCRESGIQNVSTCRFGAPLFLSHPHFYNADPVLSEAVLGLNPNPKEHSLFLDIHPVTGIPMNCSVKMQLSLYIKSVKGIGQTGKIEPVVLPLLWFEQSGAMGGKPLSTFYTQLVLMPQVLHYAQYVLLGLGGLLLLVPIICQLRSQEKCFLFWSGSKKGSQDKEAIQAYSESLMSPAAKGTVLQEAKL
sPLA2-III inh: human group III sPLA2 inhibitors, primary screen, biochemical, QFRET, BODIPY PC-A2 liposome substrate; QFRET BODIPY PC-A2 liposome hydrolysis, fluorescence; inhibition, % at 12.2 µM; 370,000 compounds, 0.56% hits; AID 743126, 2013;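 active = inhibition above mean plus 3 SD of compounds lying within the high and low control bounds, cut at about 19% in these data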;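 also: 0% = median of test compound wells and 100% = no enzyme DMSO wells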
ARNT-TACC3 inh: disruptors of ARNT/TACC3 protein interaction, primary screen, biochemical, AlphaScreen, single concentration; AID 623870, 2012; 390,000 compounds, 0.66% hits; inhibition, % at 9.99 µM; AlphaScreen His-ARNT PAS-B/GST-TACC3 binding, luminescence; TACC3 fragment carries E629A point mutation;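 active = mean inhibition of replicates at least 50% and at least half of replicates each reaching 50%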;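 also: 0% = complete ARNT plus TACC3 wells and 100% = ARNT alone without TACC3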
NSD2 HMT inh: NSD2 histone methyltransferase inhibitors, primary screen, biochemical, AlphaScreen, single concentration, set 2; inhibition, % at 12.5 µM; NSD2 peptide methylation, 120 min; 310,000 compounds, 0.54% hits; AID 743445, 2014; Histone-lysine N-methyltransferase NSD2 (Homo sapiens), O96028; in the data active = inhibition above about 50%
Xi reactivation: activators of inactive X chromosome reactivation, primary screen, imaging, XiGFP fibroblasts, GFP high-content imaging, set 2; 360,000 compounds, 0.055% hits; XiGFP mouse fibroblasts, % GFP-positive cells imaging, 3 d; cells co-treated with 5-aza-dC sensitizer; scaled so ellipticine positive control = 100%; activation, % at 7.58 µM;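 active = mean normalized replicate activation at least 10% and every replicate at or above 10%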;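 also: 0% = median of on-plate neutral control wells and 100% = ellipticine 6 µM median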
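System: XiGFP fibroblasts, SV40-immortalized. Medium: DMEM plus 5-aza-dC sensitizer. Doses: single point. Timing: 3 d treatment, 15 min room-temperature fixation. Control set: ellipticine 6 µM.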
The depositor's hits bear a star; nt = no result shown; + = active, no number.

SMILES | SR-BI DiI-HDL act | SR-BI HDL uptake | sPLA2-III inh | ARNT-TACC3 inh | NSD2 HMT inh | Xi reactivation
O=C(NCC1CCCO1)C1CCC(=O)N1CCc1ccccc1 (centres undefined) | 12 | -12 | -5 | -6 | -3 | nt
Cc1cccc(OCC(=O)N/N=C/c2sc(=O)n(Cc3cccc(C(=O)O)c3)c2Cl)c1 | -25 | 25 | -17 | -4 | -1 | 0
COC(=O)c1cc(C#N)c(Oc2ccccc2OC)nc1C | -64 | 64 | -1 | -17 | -4 | nt
COc1cccc(C(=O)Nc2ccc(Oc3nnc(-c4ccccc4)c4ccccc34)cc2)c1 | nt | nt | -3 | nt | 1 | 0
O=C(N/N=C\c1c(O)ccc2ccccc12)c1cncc(Br)c1 | -143 | 143* | 13 | 15 | -1 | 1
CC(=O)Nc1cc2c(ccc3ccccc32)oc1=O | 4 | -4 | -2 | nt | -1 | 0
COc1ccc(Nc2nccc(-c3ccc([N+](=O)[O-])cc3)n2)cc1 | -16 | 16 | 11 | -4 | 0 | 0
C[C@H](CO)N1C[C@H](C)[C@@H](CN(C)S(=O)(=O)c2cccs2)Oc2c(NC(=O)Nc3cccc4ccccc34)cccc2C1=O | nt | nt | nt | -2 | nt | -1
COC(=O)c1ccc(NC(=O)CCN2CCN(CCC(=O)Nc3ccc(C(=O)OC)cc3)CC2)cc1 | -32 | 32 | -7 | -7 | -5 | nt
O=C(Nc1cc(Cl)cc(Cl)c1)c1cccc(OC(F)F)c1 | -74 | 74* | -23 | -15 | -8 | nt
COC(=O)c1cc(NC(=O)c2cc(-c3ccc(OC)cc3)oc2C(F)(F)F)ccc1N1CCOCC1 | -86 | 86* | -4 | -9 | 0 | 0
COc1ccc([C@H]2/C=C\CN(C(=O)c3ccc(C)cc3)[C@@H](C)C(=O)N2Cc2ccc(F)cc2)cc1 | 14 | -14 | -7 | 41 | nt | 0
O=[N+]([O-])c1ccc(N/N=C/c2ccc(O)c(O)c2O)c(S(=O)(=O)N2CCOCC2)c1 | -108 | 108* | 3 | 7 | 29 | 0
CCOc1cc(/C=N/Nc2nc(-c3cccc(S(=O)(=O)N4CCCC4)c3)cs2)ccc1O | -98 | 98* | 7 | 11 | -2 | 0
Cc1cc(NC(=O)CSc2nnc(CNC(=O)c3cccc(C(F)(F)F)c3)o2)no1 | 13 | -13 | -25 | 46* | 0 | 0
Cc1cc(C)n2cc(-c3ccc(Cl)cc3)c(C(=O)O)c2n1 | -2 | 2 | 6 | nt | 0 | 0
O=C(N/N=C1/CCS(=O)(=O)c2ccc(F)cc21)c1cccnc1 | -1 | 1 | 0 | -8 | 2 | 0
CN(C(=O)c1ccc(COc2ccccc2Br)o1)c1ccccc1 | -18 | 18 | 0 | nt | 7 | 0
O=C(CN1CC[n+]2c(-c3cccs3)csc21)c1ccc(-c2ccccc2)cc1 | -77 | 77* | -13 | 9 | nt | 0
CS(=O)(=O)c1cccc(-c2nnc(NC(=O)c3ccc(S(=O)(=O)N4CCCC4)cc3)o2)c1 | -2 | 2 | -13 | 56* | 2 | 0
CCn1c(=O)c2cc(C(=O)NCc3cccs3)sc2c2ccccc21 | -71 | 71* | -3 | 31 | nt | 0
Nc1csnc1C(=O)O | 19 | -19 | 1 | 46* | 0 | nt
CCOC(=O)C1=C(C)NC2=C(C(=O)CCC2)C1c1ccc(N(C)C)cc1 (centres undefined) | 9 | -9 | 5 | + | 3 | nt
CCn1c(=O)c2cc(C(=O)NC(C)C)sc2c2ccccc21 | -57 | 57 | -4 | -7 | 1 | 0
O=C(N/N=C/c1cn(-c2cccs2)nc1-c1ccccc1)c1ccccc1O | -86 | 86* | -22 | -2 | -2 | 0
SMILES | SR-BI DiI-HDL act | SR-BI HDL uptake | sPLA2-III inh | ARNT-TACC3 inh | NSD2 HMT inh | Xi reactivation
COc1ccc(NC(=O)Nc2sc(=S)n(C)c2C)cc1 | -6 | 6 | 2 | -3 | -4 | 0
CC(C(=O)Nc1ccc(C(=O)O)c(O)c1)N1C(=O)/C(=C\c2ccco2)SC1=S (centres undefined) | 20 | -20 | nt | 19 | nt | nt
CCCCN(CC)CCNC(=O)Cn1cc2c(n1)-c1c(oc(C(=O)N3CCCC3)c1C)CC2 | 9 | -9 | -6 | 7 | 18 | 0
N#CCSc1nc2cc(C(=O)N3CCC(C(N)=O)CC3)ccc2c2nc3ccccc3n12 | -1 | 0 | nt | 47* | nt | nt
Cc1cccc(-c2cc3nc(-c4ccccc4)cc(N4CCC5(CC4)OCCO5)n3n2)c1 | -83 | 83* | -6 | -9 | 0 | nt
CC1(C(=O)Nc2ccc(Cl)c(C(F)(F)F)c2)Cc2c(-c3cccc(C(N)=O)c3)ccnc2O1 (centres undefined) | nt | nt | -30 | nt | -4 | 0
CCOc1ccc(N=Cc2c(C)[nH]n(-c3nc4ccccc4[nH]3)c2=O)cc1 | -6 | 6 | 14 | 72* | 2 | 0
COCCn1c(-c2ccccc2)cnc1N | -8 | 8 | 6 | 51* | -3 | nt
C=CCN(c1ccccc1OC)S(=O)(=O)c1ccc(Cl)c(C(=O)Nc2ccc(N3CCOCC3)cc2)c1 | -96 | 96* | -12 | -4 | -1 | 0
Cc1ccc(/C=C/C(=O)Nc2ccc([N+](=O)[O-])cc2)o1 | -75 | 75* | -21 | 4 | nt | nt
Nc1ccc(N)c(C(=O)O)c1 | 12 | -12 | nt | 47* | nt | nt
S=c1sc2c(Cl)ncnc2n1-c1ccccc1 | -10 | 10 | 3 | 69* | 14 | 0
CO[C@@H]1CN(C)C(=O)c2cc(NS(=O)(=O)c3c(C)noc3C)ccc2OC[C@H](C)NC[C@H]1C | nt | nt | nt | -1 | nt | 1
O=[N+]([O-])c1cc(Cl)c(O)c2ncccc12 | 11 | -11 | -12 | 57* | 24 | 0
C=CCNc1nc(Cl)nc(Nc2ccc([N+](=O)[O-])cc2)n1 | 0 | 0 | 1 | -1 | -1 | 0
CCOC(=O)C1(C)CCCN1C(=O)c1ccc(C)cc1 (centres undefined) | nt | nt | -3 | nt | -1 | 0
Cc1cc2[nH]c(=S)[nH]c2cc1C | -73 | 73* | 2 | 34 | -4 | 0
O=C1C(Nc2ccc(O)cc2)=C/C(=N/S(=O)(=O)c2cccs2)c2ccccc21 | -36 | 36 | -51 | 67* | nt | 0
CCCOc1ccc(C(=O)NNC(=S)NC(=O)c2ccccc2)cc1 | 22 | -22 | 20* | 8 | 1 | 0
COc1ccccc1NC(=O)NCCCN1CCN(c2cccc(Cl)c2)CC1 | -69 | 69 | -13 | 48* | nt | 0
NC(=O)c1ccccc1NCC(=O)c1ccc(F)cc1 | 17 | -17 | 21* | -3 | -2 | 1
